The list is not random: actives were taken first. Their share in the collection is about 3%.
V-ATPase pHluor = regulators of yeast V-ATPase proton pumping, primary screen, pHLuorin cytosolic pH fluorescence | S. cerevisiae | response, % at 10 µM | actives 0.37% (n = 350,000) | AID 504577, 2011; in the data active = response mostly above about 7.3%, no sharp cut-off; inactive = mostly below about 5.4%; also: actives read high
Yeast superoxide = reduction of superoxide in aged yeast, primary screen, HTS. S. cerevisiae aged cells, superoxide DHE fluorescence; active compounds read low. superoxide response (% of plate mean), % at 10 µM. actives 0.18% (n = 330,000);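 active = superoxide response under a set limit, about three screen SD below normal, cut at about 65% in these data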;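 also: yeast aged for seven days with compound at 30 °C before DHE staining; 100% = average MFI of all compound-treated wells on the plate with controls excluded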
NRP1-CendR mod = modulators of CendR peptide binding to NRP-1, primary screen, biochemical, fluorescence polarization, uHTS; Neuropilin-1 (Homo sapiens), O14786; FAM-RPARPAR peptide binding to NRP-1; inhibition, % at 25 µM; actives 0.85% (n = 360,000);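 active = inhibition or corrected inhibition above about 18%, plus a signal ratio from 0.5 to 1.5, limit read from the data, passing the limit was not always enough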
Target sequence (O14786 whole entry, looked up): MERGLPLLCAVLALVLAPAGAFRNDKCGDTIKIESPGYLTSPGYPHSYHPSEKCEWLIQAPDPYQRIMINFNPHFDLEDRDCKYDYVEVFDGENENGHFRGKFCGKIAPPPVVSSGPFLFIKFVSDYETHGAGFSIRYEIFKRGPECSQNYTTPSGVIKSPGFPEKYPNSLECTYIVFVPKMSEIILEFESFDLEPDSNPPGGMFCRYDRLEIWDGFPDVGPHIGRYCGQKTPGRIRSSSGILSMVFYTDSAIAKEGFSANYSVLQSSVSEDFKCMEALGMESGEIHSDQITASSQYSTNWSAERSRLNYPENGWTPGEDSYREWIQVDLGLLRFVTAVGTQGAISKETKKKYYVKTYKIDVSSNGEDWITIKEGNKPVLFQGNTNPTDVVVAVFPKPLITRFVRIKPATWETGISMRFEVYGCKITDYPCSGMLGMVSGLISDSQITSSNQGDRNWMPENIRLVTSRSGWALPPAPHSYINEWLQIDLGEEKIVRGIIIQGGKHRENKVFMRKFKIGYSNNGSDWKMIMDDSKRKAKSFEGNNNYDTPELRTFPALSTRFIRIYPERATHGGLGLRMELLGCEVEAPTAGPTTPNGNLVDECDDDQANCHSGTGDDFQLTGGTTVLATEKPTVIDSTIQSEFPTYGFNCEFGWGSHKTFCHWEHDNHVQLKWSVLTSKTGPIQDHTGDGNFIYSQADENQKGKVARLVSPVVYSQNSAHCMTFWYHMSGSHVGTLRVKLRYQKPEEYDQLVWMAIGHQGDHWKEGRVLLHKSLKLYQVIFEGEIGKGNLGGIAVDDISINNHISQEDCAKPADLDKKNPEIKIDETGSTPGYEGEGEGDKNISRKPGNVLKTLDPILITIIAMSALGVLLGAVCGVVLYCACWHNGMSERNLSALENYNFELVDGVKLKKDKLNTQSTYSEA
T cruzi repl = inhibitors of intracellular T. cruzi growth, primary screen, luminescence, NIH3T3 host cells. T. cruzi beta-gal in NIH3T3, 90 h. actives 1.4% (n = 300,000). inhibition, % (no concentration beside the values);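 active = mean inhibition across valid replicates above about 55%, limit read from the data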;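 also: signal also drops with host cell toxicity which is not excluded here; 0% = plate median of DMSO wells and 100% = zero luminescence signal; higher percent means less beta-gal luminescence so fewer parasites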
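System – NIH/3T3 host cells with β-galactosidase reporter T. cruzi · Doses – single 50 nL compound addition per well in DMSO · Reagent – 5000 T. cruzi trypomastigotes/well · Medium – Low-serum DMEM with 2% FBS · Timing – ≥90 h infection period, 3 h prior cell attachment · Evaluation – parasite load inhibition, % · Technique – GalScreen luminescence, 60 min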
AI-2 QS mod = Vibrio harveyi AI-2 quorum sensing modulators, primary screen, JMH597 strain, luminescence/OD600 ratio; AID 2094, 2009; activity change, % at 7.5 µM; actives 0.4% (n = 300,000); Vibrio harveyi JMH597 AI-2 luminescence/OD600 ratio, 9 h; active compounds read low; strain lacks LuxN and CqsS sensors; 0 = neutral-control median; in the data active = activity change below about -75%, passing the limit was not always enough;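 also: luminescence divided by OD600 gain over 9 h not by final OD600 alone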
HIF act = HIF pathway transcriptional activators, primary screen, cell-based, U2OS HRE-luciferase, luminescence; U2OS HRE-luciferase reporter; normalized: DMSO 0%, desferrioxamine 100%; activation, % at 7.5 µM (by protocol); actives 0.32% (n = 300,000); AID 1910, 2009;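 active = mean activation of at least 10% of the iron chelator positive control signal, with at least half of replicates also reaching 10%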
Numbers without * were called inactive; nt = not tested or not shown.

SMILES	V-ATPase pHluor	Yeast superoxide	NRP1-CendR mod	T cruzi repl	AI-2 QS mod	HIF act
CCCn1c(NC(=O)c2ccc(C)cc2)nc2ccccc21	-0.4	99.3	2.9	38.9	28.4	2.9
CCC(=O)Nc1cc(-c2nn(C)c(=O)c3ccccc23)ccc1N1CCOCC1	-5.0	101.3	12.9	-4.3	9.7	-0.8
CCOc1ccc(/C=N/OCC(=O)Nc2ccc3c(c2)OCO3)cc1	-1.5	87.1	32.0*	3.7	-26.4	-0.4
CCCCC1=CC2=CC(=O)C(C)(OC(=O)CC)C(=O)C2=CN1C(CO)CO (stereo unspecified)	5.4	100.4	35.3*	-5.6	23.7	-0.3
O=C1CN(C(=O)Cn2ncc(Cl)c(Cl)c2=O)c2ccccc2N1	-3.9	nt	-8.5	74.7*	25.4	-5.3
CC(C)Cn1c(N)c(C(=O)COC(=O)c2cc(C(F)(F)F)nc3ccccc23)c(=O)n(C)c1=O	nt	98.9	nt	nt	nt	nt
Cc1ccc2sc(N(CCCN(C)C)C(=O)c3ccc(S(=O)(=O)N(C)Cc4ccccc4)cc3)nc2c1C	-0.9	101.8	-3.1	59.8*	-7.8	-56.0
COc1ccc(N2CCN(CCCNC(=O)C(=O)c3c(C)[nH]c4ccccc34)CC2)cc1	-2.5	103.9	9.0	11.0	40.3	0.3
Cc1cc(N2CCCC2)nc2ccc(NC(=S)NCCCN3CCC(C)CC3)cc12	3.3	129.2	-9.5	60.0*	21.8	0.5
CSc1ccccc1NC(=O)CN(c1cccc(C)c1)S(C)(=O)=O	13.1*	97.8	11.4	-6.0	2.3	0.1
O=C(O)CCC(=O)NNC(=O)CCCOc1ccc(Cl)cc1Cl	2.9	89.2	-3.1	1.9	27.4	-0.5
O=C(Cc1cccc2ccccc12)NN1C(=O)CSC1=S	-1.9	104.7	-16.3	-5.5	-3.2	-0.6
c1ccc(-c2ccc(-n3ccnc3)cc2)cc1	-1.4	70.5	5.1	55.8*	3.3	nt
O=C(Nc1ccc(Oc2ccsc2C(=O)O)cc1)c1ccccc1	-1.8	103.1	1.6	9.6	24.3	-22.8
CC1(c2ccc(OC(F)F)cc2)NC(=O)N(CC(=O)Nc2ccc(F)cc2)C1=O (stereo unspecified)	-0.5	87.3	-3.6	-0.8	-93.7*	-0.3
CCN1CCN(c2ncc(C(=O)Nc3cc(Cl)c(OC)cc3OC)c3ccccc23)CC1	3.0	nt	-16.7	32.1	6.0	0.3
S=C(Nc1ccccc1)N1CCn2cccc2C1c1cccnc1 (stereo unspecified)	-0.1	115.4	19.7	31.3	-6.3	0.2
O=C(COC(=O)c1cc(Cl)cc(Cl)c1)NCCN1C(=O)CSC1=O	4.2	105.1	3.7	-15.2	33.6	0.2
CCOC(=O)N1CCN(C(=O)C2CCN(S(=O)(=O)c3ccc(OCC)cc3)CC2)CC1	0.3	114.8	26.2*	3.9	31.8	0.0
CC(=O)C(Cl)C(=O)Nc1ccccc1 (stereo unspecified)	5.3	nt	5.2	nt	nt	nt
Clc1ccc(CSc2nnc(-c3c[nH]c4ccccc34)o2)cc1	4.9	89.5	-4.5	0.1	-77.4*	0.0
C/C(=N\N1C(=O)c2ccccc2NC1c1ccco1)c1ccccc1O (stereo unspecified)	-1.8	97.3	8.3	61.1*	18.1	0.4
CCCCOc1ccc(C(=O)NN2CCOCC2)cc1	-1.4	104.3	2.9	-1.1	4.4	-0.3
O=C(O)CCC(=O)N1CCOc2ccc(Cl)cc21	1.1	97.9	-11.3	-0.7	16.8	-0.4
Cc1ccc(Nc2nc(C)c(CCC(C)C)c(=O)[nH]2)cc1	-2.3	118.6	4.7	29.1	14.6	0.3
Cc1cc(=S)nc(-c2ccccn2)[nH]1	-2.0	96.1	4.6	18.9	3.7	-0.1

High-throughput results as filed in PubChem.
